The results in this text go back to ChEMBL document CHEMBL2417522, “N-aryl-6-methoxy-1,2,3,4-tetrahydroquinolines: a novel class of antitumor agents targeting the colchicine site on tubulin” (Eur J Med Chem, 2013).

The nature of data set [1]: […] partition coefficient, log P of the compound at pH 7.4 after 24 hrs by HPLC analysis. The class given is physicochemical. The method, boiled down: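 Compound dissolved at 1.0 mg/mL in […]. Log P taken from the ratio of HPLC peak areas in the […] and water phases.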
Data set [2] concerns the target T1, Tubulin (Homo sapiens) (UniProt P68371+Q9H4B7+P0DPH7+P68366+Q13509+Q71U36+P04350+Q3ZCM7+P07437+P68363+Q9BQE3+Q6PEY2+Q13885+Q9BVA1+Q9BUF5). Kind of data set: Competitive inhibition of [3H]colchicine binding to tubulin (unknown origin) at 1 uM after 10 mins by radioligand displacement assay. It counts as protein-complex assay. Summed up: (§1)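 [3H]colchicine binding: 1.0 µM tubulin, 5.0 µM [3H]colchicine and inhibitor at 5.0 or 1.0 µM, 10 min at 37 °C, when control binding reaches about 40–60% of maximum. […] Percent inhibition reported.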

The target in data set [3] is T1, Tubulin (Homo sapiens). As to the kind of experiment: Competitive inhibition of [3H]colchicine binding to tubulin (unknown origin) at 5 uM after 10 mins by radioligand displacement assay. It counts as protein-complex assay. The method, boiled down: as §1
(Loss of bound radioactivity is the signal in a displacement assay; it reports binding, not function.)

The next data set deals with Tubulin. Kind of data set: Inhibition of tubulin assembly (unknown origin) preincubated for 15 mins followed by GTP addition measured after 20 mins by turbidimetric analysis. It counts as protein-complex assay, Homo sapiens.
For data set [4], the system named is DU-145. Kind of data set: Cytotoxicity against human DU145 cells by SRB method. The class given is functional. (In general: Sulforhodamine B stains cellular protein and so reports cell mass.)
Data set [5] can be described thus: Aqueous solubility of the compound at pH 7.4 after 4 hrs by HPLC-UV method. It counts as physicochemical. The note with it: buffer, pH 7.4, 4 h. The method, boiled down: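 Solubility at pH 7.4: DMSO stock (1.0 mg/mL) diluted into phosphate buffer, final DMSO 1%; stirred 4 h at rt, centrifuged; saturated supernatant quantified by HPLC–UV against a standard curve (50–0.20 µg/mL in ACN). Triplicate samples.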

Data set [6] deals with KB. As to the kind of experiment: Cytotoxicity against human KB cells by SRB method. The class given is functional.
Data set [7] is described as follows: Cytotoxicity against human KBVIN cells by SRB method. It counts as functional.
For data set [8], the system named is A549. As to the kind of experiment: Cytotoxicity against human A549 cells by SRB method. The class given is functional.
Data set [9] has as its system KB. As to the kind of experiment: Cytotoxicity against human KB cells at 60 uM by SRB method. The class given is functional, cell-based.
The next data set relates to KBVIN. Kind of data set: Cytotoxicity against human KBVIN cells at 60 uM by SRB method. The class given is functional, cell-based.
The subject of data set [10] is DU-145. Kind of data set: Cytotoxicity against human DU145 cells at 60 uM by SRB method. The class given is functional, cell-based.
Data set [11] has as its system A549. As to the kind of experiment: Cytotoxicity against human A549 cells at 60 uM by SRB method. The class given is functional, cell-based.
The test system of another data set is Liver microsomes. Kind of data set: Half life in human liver microsomes at 1 uM by LC-MS analysis. The class given is ADME, Microsome. (In general: Liver microsomes are vesicles of endoplasmic reticulum, rich in cytochrome P450 enzymes.)

Converted amounts (≈) assume the structure as drawn. The source made the active and inactive calls. No cut-off for these calls is given here.

As for `COc1ccc2c(c1)CCCN2c1nc(Cl)nc2ccccc12`, the logD (commonly lipophilicity at a set pH, counting ionised and neutral species) at 24 h in data set [1] came to 4.13. In addition, the inhibition (usually the change of the read-out against control, counted positive when it falls) was 95% at Tubulin (Homo sapiens) [2] and 99% on Tubulin (Homo sapiens) [3]. Further, half-maximal inhibition at Tubulin (IC50) required 930 nM. In addition, the GI50 (usually the concentration giving 50% growth inhibition) in the data set with DU-145 [4] was 1.5 nM.

Consider `CNC(=O)c1cc(Br)cc(N(C)c2ccc(OC)cc2)c1`, for which, in data set [1], the logD at 24 h is 4.02. The solubility (in general, the concentration that dissolves in the medium under given conditions) in data set [5] turned out to be 0.81 µg/mL (≈ 2.32 µM). Moreover, the inhibition at Tubulin (Homo sapiens) [3] stood at 71%. The IC50 (usually the midpoint of a concentration-inhibition curve) against Tubulin amounted to 2200 nM. The GI50 in the data set on DU-145 [4] was determined as 160 nM; in the data set on KB [6], 210 nM; in [7], 140 nM; with A549 [8], 250 nM.

In the case of `CNC(=O)c1cc(N(C)c2ccc(OC)cc2)cc(C(F)(F)F)c1`, the GI50 with DU-145 [4] came to 11900 nM; in the data set on KB [6], 12300 nM; in data set [7] it was 12600 nM; in the data set on A549 [8], 14700 nM.

Turning to `COc1ccc2c(c1)CCCN2c1cccc2ccccc12`, the GI50 in the data set with DU-145 [4] is 14800 nM; in the data set on KB [6] it was 15600 nM; in data set [7], 17600 nM; in the data set with A549 [8] it was 17800 nM.

As for `CNC(=O)c1cc(Br)cc(N2CCCc3cc(OC)ccc32)c1`, the GI50 is 560 nM in the data set on DU-145 [4], 630 nM in the data set with KB [6], 930 nM in data set [7] and 370 nM in the data set with A549 [8].

`COc1ccc(N(C)c2cc(Br)cc(C(=O)N(C)C)c2)cc1`: the GI50 in the data set on DU-145 [4] is 3340 nM; with KB [6], 6520 nM; in [7] it was 2380 nM; in the data set with A549 [8] it was 2830 nM.

As for `COc1ccc(N(C)c2cc(Br)cc(C(=O)O)c2)cc1`, the “growth inhibition (GI)” value with KB [9], in the data set on KBVIN, with DU-145 [10] and in the data set on A549 [11] was “inactive” each time.

`CNC(=O)c1cc(Cl)cc(N(C)c2ccc(OC)cc2)c1`: the GI50 in the data set with DU-145 [4] is 230 nM; with KB [6], 300 nM; in [7] it was 230 nM; in the data set on A549 [8] it was 270 nM.

`CNC(=O)c1cc(Cl)cc(N2CCCc3cc(OC)ccc32)c1`: the GI50 in the data set on DU-145 [4] was found to be 1020 nM; with KB [6], 1040 nM; in [7], 430 nM; in the data set on A549 [8] it was 740 nM.

Consider `COc1ccc(N(C)c2cc(Br)cc(C(=O)NC3CCCC3)c2)cc1`, for which the figures for the concentration for 50% growth inhibition (GI50) with DU-145 [4] and in the data set with KB [6] were 110 nM and 120 nM, respectively.

Regarding `CNc1nc(N2CCCc3cc(OC)ccc32)c2ccccc2n1`, the t1/2 with Liver microsomes was 25.97 min. For the same molecule, the logD at 24 h in data set [1] is 1.07. Moreover, the solubility in data set [5] was 7.21 µg/mL (≈ 22.5 µM). Also, the results for the inhibition on Tubulin (Homo sapiens) [2] and on Tubulin (Homo sapiens) [3] were 76% and 95%, respectively. The molecule also had an IC50 on Tubulin of 920 nM. Besides, the GI50 is 23 nM in the data set on DU-145 [4], 25 nM with KB [6], 29 nM in [7] and 27 nM in the data set on A549 [8].

Take `COC(=O)c1cc(Cl)cc(N2CCCc3cc(OC)ccc32)c1`: the GI50 with DU-145 [4] is 1510 nM; in the data set with KB [6], 2330 nM; in data set [7], 1780 nM; with A549 [8], 2230 nM.

`COc1ccc(N(C)c2cc(Cl)ccc2CO)cc1`: the GI50 with DU-145 [4] came to 16000 nM; in the data set with KB [6] it was 19500 nM; in data set [7] it was 18100 nM; with A549 [8] it was 21700 nM.

With `COC(=O)c1ccc(Cl)nc1N(C)c1ccc(OC)cc1`, the GI50 stood at 210 nM in the data set on DU-145 [4], 260 nM in the data set with KB [6], 200 nM in data set [7] and 230 nM with A549 [8].

Turning to `COCc1ccc(Cl)cc1N(C)c1ccc(OC)cc1`, the GI50 in the data set with DU-145 [4] amounted to 3130 nM; in the data set on KB [6], 5240 nM; in [7] it was 2850 nM; with A549 [8], 4530 nM.

As for `COC(=O)c1ccc(Cl)cc1N(C)c1ccc(OC)cc1`, the GI50 with DU-145 [4] was found to be 1680 nM; with KB [6], 1980 nM; in data set [7] it was 1890 nM; in the data set with A549 [8] it was 3360 nM.

As for `COC(=O)c1cc(Br)cc(N2CCCc3cc(OC)ccc32)c1`, the GI50 in the data set on DU-145 [4] was determined as 1280 nM; with KB [6], 1370 nM; in [7] it was 1270 nM; in the data set with A549 [8], 1120 nM.

The molecule `COc1ccc2c(c1)CCCN2c1cc(C)nc2ccccc12` showed a t1/2 in the data set with Liver microsomes of 7.89 min. The logD at 24 h in data set [1] is 3.98. In addition, the solubility in data set [5] was found to be 3.21 µg/mL (≈ 10.5 µM). Moreover, the inhibition on Tubulin (Homo sapiens) [2] was 61%; at Tubulin (Homo sapiens) [3], 87%. In addition, on Tubulin, the IC50 came out at 1000 nM. In addition, the GI50 with DU-145 [4] stood at 38 nM; in the data set with KB [6], 91 nM; in data set [7], 55 nM; in the data set with A549 [8], 45 nM.

As for `COC(=O)c1cc(Cl)cc(N(C)c2ccc(OC)cc2)c1`, the GI50 worked out at 1460 nM in the data set with DU-145 [4], 1610 nM in the data set on KB [6], 1570 nM in [7] and 1600 nM with A549 [8].

With `COc1ccc(N(C)c2cc(Br)cc(C(=O)NC3CC3)c2)cc1`, in data set [1], the logD at 24 h came out at 4.33. Besides, the solubility in [5] came out at 0.16 µg/mL (≈ 0.426 µM). At Tubulin (Homo sapiens) [3], this molecule came in with an inhibition of 69%. Half-maximal inhibition against Tubulin (IC50) was put at 1600 nM. In the data set on KB [6], the GI50 was 170 nM.

`CNC(=O)c1ccc(Cl)cc1N(C)c1ccc(OC)cc1`: the GI50 came to 98900 nM in the data set on DU-145 [4], 188000 nM in the data set with KB [6], 61000 nM in [7] and 43200 nM in the data set on A549 [8].

Molecule `COc1ccc2c(c1)CCCN2c1cc(Br)cc(C(=O)NC2CC2)c1` came in with a logD at 24 h in data set [1] of 4.75. For the same molecule, in data set [5], the solubility is 0.26 µg/mL (≈ 0.648 µM). The inhibition on Tubulin (Homo sapiens) [3] turned out to be 75%. Inhibition on Tubulin was half-maximal at 1000 nM (IC50). The GI50 in the data set on DU-145 [4] came out at 150 nM; in the data set with KB [6] it was 160 nM; in data set [7], 190 nM; in the data set with A549 [8], 170 nM.

For the molecule `COC(=O)c1cc(Br)cc(N(C)c2ccc(OC)cc2)c1`, the GI50 in the data set with DU-145 [4] was 970 nM; in the data set on KB [6], 1360 nM; in [7], 1200 nM; in the data set with A549 [8], 1240 nM.

`COc1ccc2c(c1)CCCN2c1nc(C)nc2ccccc12` came in with a t1/2 with Liver microsomes of 25.19 min. This molecule also gave a logD at 24 h in [1] of 3.65. In [5], this molecule yielded a solubility of 7.67 µg/mL (≈ 25.1 µM). The inhibition at Tubulin (Homo sapiens) [2] was 89%; on Tubulin (Homo sapiens) [3], 98%. The same molecule registered an IC50 at Tubulin of 1000 nM. The GI50 was determined as 15 nM with DU-145 [4], 11 nM with KB [6], 18 nM in data set [7] and 18 nM in the data set on A549 [8].

With `CC(=O)O[C@H]1C(=O)[C@@]2(C)[C@H]([C@H](OC(=O)c3ccccc3)[C@]3(O)C[C@H](OC(=O)[C@H](O)[C@@H](NC(=O)c4ccccc4)c4ccccc4)C(C)=C1C3(C)C)[C@]1(OC(C)=O)CO[C@@H]1C[C@@H]2O` [PACLITAXEL], the GI50 in the data set on DU-145 [4] is 6 nM; in the data set with KB [6], 6.4 nM; in data set [7], 1210 nM; with A549 [8], 7.6 nM.

Turning to `COC(=O)c1cc(N(C)c2ccc(OC)cc2)cc(C(F)(F)F)c1`, the GI50 was 11500 nM with DU-145 [4], 13500 nM in the data set on KB [6], 13100 nM in data set [7] and 15100 nM with A549 [8].
